Screens: PubChem, several laboratories
ABCB6 inh 2 – ABCB6 transporter inhibitors, primary screen, K562-ABCB6 cells, flow cytometry, MLPCN library. ATP-binding cassette sub-family B member 6 (Homo sapiens), Q9NP58. K562-ABCB6 porphyrin accumulation, 1 h; active compounds read low. fluorescence ratio to DMSO, % at 10 µM. actives 0.19% (n = 360,000). AID 602162, 2011;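 active = fluorescence ratio to DMSO below 75%, the collection mean minus 3 SD; inconclusive = too few cells collected in the well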;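 also: signal is porphyrin accumulated inside mitochondria; 100% equals median channel fluorescence of DMSO control wells; lower ratio means ABCB6 inhibition with less porphyrin fluorescence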
p-CIP stab down – p/CIP-EGFP fusion destabilizers, primary screen, fluorescence, F442A cells; actives 0.01% (n = 290,000); 16 h; decrease of EGFP signal, % at 10 µM;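 active = EGFP signal decrease of at least 30% at 10 µM or well 3 SD below plate mean, unless failing retest; inactive = the rest, including hits failing retest or dose response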
KCC2 mod – KCC2 cotransporter modulators, thallium flux, primary screen, cell-based, HEK293 KCC2, FluoZin-2 fluorescence, MLSMR | actives 2.2% (n = 190,000) | Solute carrier family 12 member 5 (Homo sapiens), Q9H2X9 | B-score of Tl+ flux slope (higher = more flux/activation; lower = inhibition) at 10 µM | KCC2 cells, thallium flux FluoZin-2 fluorescence | AID 1456, 2008;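 active = thallium flux slope and its plate-corrected score both differing from the plate sample mean at a set confidence after two filtering rounds, in either direction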;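 also: slope of fluorescence scaled to starting intensity during 10 to 20 s after thallium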
V-ATPase pHluor – regulators of yeast V-ATPase proton pumping, primary screen, pHLuorin cytosolic pH fluorescence; S. cerevisiae; response, % at 10 µM; actives 0.37% (n = 350,000); AID 504577, 2011; in the data active = response mostly above about 7.3%, no sharp cut-off; inactive = mostly below about 5.4%; also: actives read high
Dynein cargo inh – inhibitors of GR-EGFP nuclear translocation, primary screen, dynein cargo transport inhibitor project, imaging, high-content, 3617.4 mouse cells; z-score, hits read low; actives 0.47% (n = 220,000); AID 1381, 2008; test concentration mostly 20 µM; stimulated with dexamethasone, 1 µM; active compounds read low;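 active = plate z-score of nuclear minus cytoplasmic receptor signal below a set negative limit, without overly bright fluorescence or cell loss, cut at about -3.5 in these data, passing the limit was not always enough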;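 also: z-score of nuclear minus cytoplasmic ring GR-EGFP intensity difference per well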
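Also added – dexamethasone, 1.0 µM final · Buffer or medium – tet-free, stripped-serum medium · Schedule – induction 48 h, compound 1 h, agonist 30 min · Detection – formaldehyde fixation, Hoechst nuclear stain, 10x automated fluorescence imaging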
KCC2 secondary – KCC2 modulators in sodium-free buffer, confirmation, cell-based, HEK293 KCC2, thallium flux, secondary assay; shares compounds with KCC2 mod; FluoZin2 fluorescence; active compounds read high; normalised thallium flux (F/F0 slope) at 10 µM; actives 15% (n = 3,700); AID 1713, 2009;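 active = thallium flux slope above the same plate's solvent-only control mean plus 3 SD; inconclusive = the two replicate wells disagree; inactive = no significant difference from solvent-only control wells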
KCC2 bumet counter – thallium flux persisting under bumetanide in KCC2 cells, confirmation, counter-screen for KCC2 modulator project, cell-based, HEK293 KCC2, FluoZin2, secondary assay 3; shares compounds with KCC2 mod; HEK293-KCC2 + bumetanide/ouabain; active compounds read high; normalized thallium flux at 10 µM; actives 49% (n = 3,700); AID 1714, 2009;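 active = thallium entry rate above the same plate's blocked-transporter control wells by more than 3 SD; inconclusive = the two repeat wells disagree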;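 also: raw slope of fluorescence over initial fluorescence between 10 and 20 s after thallium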
KCC2 sec2 – KCC2 modulators without ouabain present, confirmation, cell-based, HEK293 KCC2, thallium flux, FluoZin2, secondary assay 2; thallium flux FluoZin2 fluorescence; actives lie on both sides; F/F0 rise rate, 10–20 s post-thallium; actives 23% (n = 3,700); normalized thallium flux at 10 µM; AID 1715, 2009; shares compounds with KCC2 mod;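 active = thallium flux slope more than 3 SD above or below the plate's solvent-only control mean, mostly below; inconclusive = the two repeat wells disagreed; inactive = no significant shift from solvent-only controls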;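 also: raw slope with 0.1% DMSO as baseline and bumetanide as block control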
HEK293 Tl flux – thallium flux modulation in parental HEK cells, confirmation, counter-screen for KCC2 modulator project, cell-based, counterscreen 1. thallium flux rate (normalised fluorescence) at 10 µM. HEK293 parental cells, thallium flux FluoZin2, ouabain; baseline-ratio fluorescence slope, 10–20 s after thallium. AID 1716, 2009. actives 46% (n = 3,700). shares compounds with KCC2 mod;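 active = thallium flux rate significantly above the same plate's solvent-only control wells, beyond their mean plus 3 SD; inconclusive = the two replicate wells gave conflicting results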
KCC2 ouabain – KCC2 inhibitors and activators, ouabain retest, confirmation, HEK-KCC2 cells | shares compounds with KCC2 mod | HEK293-KCC2, thallium flux FluoZin2 fluorescence; bidirectional: low = inhibitor, high = activator | raw Tl+ flux slope (below DMSO = inhibition, above = activation) at 10 µM | actives 48% (n = 3,700);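 active = thallium flux slope beyond 3 SD from same-plate DMSO control mean in most replicates, usually higher, sometimes lower; inconclusive = repeat tests gave conflicting results; inactive = no significant difference from controls in most replicates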;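 also: slope of initial-normalized fluorescence between seconds 10 and 20 after thallium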
HEK293 Tl flux2 – native HEK Tl+ uptake effects, second counter-screen – HEK cells, counterscreen 2, counter-screen for KCC2 modulator project, confirmation | actives 33% (n = 3,700) | HEK293 parental, thallium flux FluoZin-2 fluorescence slope | shares compounds with KCC2 mod | thallium flux slope at 10 µM;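 active = thallium flux slope above the same plate's solvent-control mean plus 3 SD in both duplicate wells; inconclusive = duplicate wells that disagreed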;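 also: run without ouabain in cells lacking the KCC2 cotransporter; slope of fluorescence scaled to its starting value between 10 and 20 s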
An asterisk follows results filed as active; ? = inconclusive; . = no result shown. This is one part of a sample in which hits are shown more often than they occur.

SMILES	ABCB6 inh 2	p-CIP stab down	KCC2 mod	V-ATPase pHluor	Dynein cargo inh	KCC2 secondary	KCC2 bumet counter	KCC2 sec2	HEK293 Tl flux	KCC2 ouabain	HEK293 Tl flux2
CC[C@H](CO)Nc1nc(Nc2cccc(Cl)c2)c2ncn(C(C)C)c2n1	94.0	-15.4	-2.62*	2.4	0.0297	0.0168	0.00469	?	0.00708	0.0146	0.0105
Cc1nn(-c2ccccc2)nc1C(=O)NNC(=O)c1cccc2ccccc12	98.0	3.7	68.9*	-5.7	0.668	0.0238*	0.154*	0.0372	0.0746*	0.0996*	0.0243*
CCc1nnc(NC(=O)CCC(=O)Nc2ccc(OC)cc2OC)s1	89.0	-3.4	.	4.8	.	.	.	.	.	.	.
COc1ccc(Cn2nnnc2C(CC(C)C)N2CCN(c3ccccc3)CC2)cc1 (stereo not given)	98.0	-4.0	.	-6.8	-0.498	0.00877	0.00413	0.033	0.00669	0.0183	0.011
Cc1ccc2[nH]c(=O)c(CN(CCc3ccccc3)Cc3nnnn3CC3CCCO3)cc2c1 (stereo not given)	92.0	-4.2	-4.29*	2.4	0.147	?	0.00525	?	0.00719	0.0173	0.0107
CC1Cc2c([nH]c3ccccc23)C2c3ccccc3CN12 (stereo not given)	119.0	-0.3	.	5.3	.	.	.	.	.	.	.
CC(C)CN1C=C2C(=O)C(C)(OC(=O)CCc3ccccc3)C(=O)C=C2C=C1c1ccc(C#N)cc1 (stereo not given)	102.0	-10.9	3.15*	1.5	-0.0961	0.01	0.00642	0.0358	0.00763	0.0228	?
CC(=O)Oc1ccc(C(c2ccc(OC(C)=O)cc2)c2ccccn2)cc1	96.0	0.3	30.6*	-0.7	-0.0942	?	0.0471*	0.0559*	0.0284*	0.0471*	0.0267*
O=C(O)c1cccc(Nc2nc(Nc3ccccc3)nc(N3CCCC3)n2)c1	109.0	5.8	-3*	5.8	-0.733	0.00843	0.00568	0.0285	?	0.029*	?
COC(=O)C1=NNC(C(=O)c2ccco2)C1c1ccccc1 (stereo not given)	103.0	-3.1	0.652	0.5	-0.796	.	.	.	.	.	.
O=C(CNC(=O)c1ccccc1F)N/N=C/c1cccnc1	101.0	3.4	.	1.1	.	.	.	.	.	.	.
O=C(CSc1nnc(Cc2ccccc2)o1)c1ccc(F)cc1	97.0	7.5	-4.32*	-1.7	-0.971	0.00505	?	0.022*	0.00737	?	0.0103
O=C(CSc1nnc(Cc2ccccc2)o1)N1CCCc2ccccc21	108.0	-5.7	-6.05*	2.4	-0.134	0.00562	0.00382	0.021*	0.00682	0.0115*	?
Cc1ccc2c(Cl)cc(Cl)c(OCC(=O)Nc3ccc(C)c(S(=O)(=O)N(C)C)c3)c2n1	.	4.3	4.59*	.	-0.369	0.00992	0.0168*	0.0335	0.0157*	0.0244*	0.0121
CN(C)c1ccc(CNC23CC4CC(CC(C4)C2)C3)cc1	.	.	.	.	-0.523	.	.	.	.	.	.
COc1ccc(/C(C)=N/NC(=S)Nc2cc(C)ccc2C)cc1	103.0	2.8	25.3*	7.3	0.442	0.00811	0.0483*	0.0458*	0.0361*	0.0408*	0.0376*
COCOc1cccc(CN2CCC2(C)C(=O)Nc2ccc(C)c(O)c2)c1 (stereo not given)	95.0	.	.	.	.	.	.	.	.	.	.
O=C(CSc1nnc(-c2cnccn2)n1Cc1ccco1)c1ccc2ccccc2c1	92.0	47.4*	.	3.0	-0.804	0.0149	0.00462	?	?	0.0129*	0.0092
CCN(CC)c1ccc(/C=N/NC(=S)NC)c(O)c1	164.0	-3.0	5.1*	-2.7	0.528	0.00907	0.0125*	0.0308	?	0.0222	0.0103
O=C(NCCc1ccccc1)c1cc2ccccc2oc1=O	93.0	-0.6	.	-1.4	.	.	.	.	.	.	.
O=C(CN1CCN(c2ccccc2F)CC1)c1c[nH]c2ccc(F)cc12	104.0	8.7	-3.99*	-2.2	0.38	0.00728	0.0108*	0.0313	?	0.0176*	0.0101
Cc1ccc2[nH]c(=O)c(CN(CCN3CCOCC3)C(=O)Nc3ccccc3F)cc2c1	97.0	-0.1	1.36	0.4	0.185	.	.	.	.	.	.
O=C(CN1C(=O)S/C(=C\C=C\c2ccccc2)C1=O)Nc1cccc(O)c1	95.0	-7.7	-2.72	0.7	-0.964	.	.	.	.	.	.
Cc1ccc(/C=N/n2c(-c3ccco3)n[nH]c2=S)s1	100.0	-8.1	2.11	2.7	-0.0245	.	.	.	.	.	.
COc1ccccc1C1CC(c2cccs2)=NN1C(=O)CCC(=O)O (stereo not given)	102.0	-15.2	.	-3.5	.	.	.	.	.	.	.
COc1cccc(CN2CCN(c3ccc(F)cc3)C2=O)c1	102.0	-8.8	-2.46	-2.7	0.22	.	.	.	.	.	.
CC(C)CC(N)c1csc(NC(=O)Nc2ccccc2C(C)(C)C)n1 (stereo not given)	94.0	.	.	.	.	.	.	.	.	.	.
